Compound activity (PubChem)
Shown are actives, neighbours in structure and some others; about 1.9% of the full set was active somewhere.
Jurkat tox 60K = cytotoxicity toward Jurkat T cells, primary screen, cytotoxicity control, cell-based, Jurkat E6.1, 60K MLSMR library; Jurkat E6.1 viability, ATP luminescence, 48 h; inhibition, % at 4 µM; hit rate 1.2% among 56,000;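 active = inhibition above the mean inhibition of all tested compounds plus 3 SD, cut at about 28% in these data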
HEK293 NFkB inh = inhibitors of PMA/ionomycin-induced NF-kB reporter, primary screen, antigen receptor NF-kB inhibitor project, cell-based, HEK-293 luciferase reporter, luminescence; HEK-293 NF-kB luciferase reporter; hit rate 0.21% among 62,000; AID 465, 2006; inhibition, % at 3 µM;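 active = inhibition above the mean of all tested compounds plus 3 SD, cut at about 40% in these data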;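 note: 0% = stimulated DMSO wells and 100% = 10 µM reference inhibitor 5653914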
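Signal: luciferase luminescence; Material: HEK-293 cells with stable firefly luciferase reporter driven by four HIV NF-kB elements; Probe or stimulus: PMA with ionomycin; Replication: tested once; Times: 1 h compound pretreatment, then 16 h stimulation at 37 °C, 5% CO2; Benchmarks: DMSO and 10 µM reference inhibitor; Evaluation: per-plate % inhibition versus controls.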
SKBR3 24h inh = SK-BR-3 proliferation inhibitors, primary screen, cell-based, human, 24 h; SK-BR-3 viability, CellTiter-Glo ATP luminescence; stronger effect = lower value; viability, % at 10 µM; hit rate 0.47% among 41,000;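 active = viability at or below the median of all test compounds minus 3 SD, in both replicates if run twice, cut at about 45% in these data; inconclusive = duplicate replicates that disagree with each other; inactive = viability above that cutoff in every replicate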;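 note: 100% = median untreated cell wells and 0% = median positive control drug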
S1P1 ag-PAM = S1P1 agonists and agonism potentiators, primary screen, cell-based, primary and confirmation screens, CRE-bla reporter | S1P1 CRE-bla cells, forskolin, beta-lactamase FRET, potentiator mode; S1P1 agonist co-added at EC20, 2 nM; 100% = saturating reference agonist, 0% = basal | hit rate 0.57% among 56,000 | activation, % at 9.5 µM | Sphingosine 1-phosphate receptor 1 (Homo sapiens), P21453;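 active = activation above a cutoff set at the mean activation of all tested compounds plus 3 SD, cut at about 54% in these data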;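 note: forskolin at 4 µM as EC80 and the EC20 agonist is SEW2871; 100% = SEW2871 at its EC100 plus forskolin at EC80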
Target sequence (P21453 whole entry, looked up): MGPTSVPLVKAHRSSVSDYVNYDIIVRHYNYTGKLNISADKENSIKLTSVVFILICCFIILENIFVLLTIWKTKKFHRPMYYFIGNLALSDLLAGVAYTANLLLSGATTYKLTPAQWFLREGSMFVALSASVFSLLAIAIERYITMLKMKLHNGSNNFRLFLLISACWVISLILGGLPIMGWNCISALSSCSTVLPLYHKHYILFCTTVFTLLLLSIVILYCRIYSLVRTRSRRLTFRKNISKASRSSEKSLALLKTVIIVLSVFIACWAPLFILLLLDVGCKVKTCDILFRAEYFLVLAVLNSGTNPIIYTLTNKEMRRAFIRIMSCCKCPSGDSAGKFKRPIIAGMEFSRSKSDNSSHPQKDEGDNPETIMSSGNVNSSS
* hit, by the source's call; u = inconclusive; x = no result given.

SMILES | Jurkat tox 60K | HEK293 NFkB inh | SKBR3 24h inh | S1P1 ag-PAM
COc1cccc(-c2cc(C(=O)Nc3cc(C)on3)no2)c1 | -1 | 10 | 91 | 15
COC(=O)c1cccc(CSc2nnc(-c3ccco3)n2-c2ccccc2)c1 | 12 | 6 | 35* | -12
COc1cccc(NC(=O)N2CCC(C(N)=O)(N3CCCCC3)CC2)c1 | -2 | -7 | 40* | 7
Cn1c(=O)cc(OCCCC(=O)NCc2ccccn2)c2ccccc21 | -7 | 9 | x | -28
CCC(=NC(C)c1ccccc1)c1c(O)n(C)c(=O)n(C)c1=O (stereo not drawn) | 54* | 9 | 102 | 82
Clc1ccc(CSc2nnc(-c3ccncc3)o2)cc1 | 0 | 14 | 102 | 97*
COc1cccc(-c2cc(C(=O)Nc3cc(OC)c(OC)c(OC)c3)no2)c1 | 67* | 22 | 110 | -28
Clc1ccc(OCc2nc(-c3ccncc3)no2)c(Br)c1 | 10 | -54 | x | 72*
CN(c1ccc(C(=O)NC2CC2)cc1)S(=O)(=O)c1ccccc1 | -1 | 2 | 90 | x
CCOc1ccc(N(CC)S(=O)(=O)c2ccc3c(c2)oc(=O)n3C)cc1 | 66* | 15 | 96 | -10
COc1ccc(C2=NOC(C(=O)NCc3ccc(F)cc3)C2)cc1OC (stereo not drawn) | 93* | 33 | x | 8
Cc1ccc2[nH]c3c(NCc4ccco4)ncnc3c2c1 | 37* | 6 | 94 | 65*
CCN(C(=O)c1ccc(C(C)(C)C)cc1)c1nnc(Cn2nnc3ccccc32)s1 | 101* | 40* | 128 | 130*
CSCCOC(=O)c1[nH]c2c(c1C)C(=O)CC(c1ccco1)C2 (stereo not drawn) | 85* | 29 | x | 21
CC1=CC(C)(C)N=C(Nc2ccc(C)cc2)S1 | 3 | -1 | x | -3
COc1ccc(NS(=O)(=O)c2ccc3c(c2)oc(=O)n3C)c(OC)c1 | -1 | 9 | x | 4
COc1ccc(NC(=O)Cn2nnc(-c3ccccc3NC(=O)c3ccco3)n2)cc1 | -1 | 14 | 28* | 10
COCCNC(=O)CN(C(=O)Cn1nnc2ccccc21)c1ccccc1 | 11 | 10 | 84 | 5
CC(C)c1ccc(OCc2nc(-c3ccccn3)no2)c(Br)c1 | 9 | -40 | 94 | 86*
CSc1nc2c(c(=O)[nH]1)C(c1ccncc1)C(C(=O)OC(C)C)=C(C)N2 (stereo not drawn) | x | 6 | 83 | x
CCOC(=O)N1CCC(N2Cc3cccc(C(=O)NC(C)c4ccc5c(c4)OCCO5)c3C2=O)CC1 (stereo not drawn) | 4 | 15 | x | 1
Cc1ccc(-c2nnc(SCc3ccccc3F)o2)cc1 | 1 | -27 | 106 | 93*
CCCCn1nnnc1SCC(=O)Nc1ccc2c(c1)OCO2 | 5 | 0 | 70 | 7
CCOC(=O)C1(N(CC)CC)Sc2cc(C)ccc2NC1=O (stereo not drawn) | 36* | 6 | 78 | -3
Cn1cc(/C=N/n2cnc3scc(-c4ccc(Cl)cc4)c3c2=O)c2ccccc21 | 96* | 40* | x | -17
SMILES | Jurkat tox 60K | HEK293 NFkB inh | SKBR3 24h inh | S1P1 ag-PAM
Nc1ccc(N2CCOCC2)c(Cl)c1 | 13 | 11 | 121 | 93*
CCN(C(=O)c1cc2cc(OC)ccc2oc1=O)c1ccccc1 | 1 | 10 | 90 | 5
O=C(OCCCCN1C(=O)c2ccccc2C1=O)c1n[nH]c2ccccc12 | 0 | 4 | x | -22
Cc1ccc2nc3c(cc(C(N)=S)c(=N)n3CCCOC(C)C)c(=O)n2c1 | 5 | 4 | 70 | -15
CC(=O)c1c(C)[nH]c(C(=O)N2CCN(C(=O)c3ccco3)CC2)c1C | 3 | 8 | x | 9
Cc1oc(-c2ccccc2F)nc1CN1CCC(C(=O)NCCC2=CCCCC2)CC1 | 7 | 14 | x | 11
COc1cc(Cl)c(C)cc1NC(=O)CSc1nnc(-c2ccccn2)n1Cc1ccco1 | -1 | 16 | 66 | 5
COCCN(CCOC)S(=O)(=O)c1ccc(C(=O)Nc2nnc(C)o2)cc1 | 9 | 28 | 19* | -1
O=C(N1CCN(c2ccccn2)CC1)N1c2ccccc2Sc2ccccc21 | 69* | 28 | 111 | 8
CCn1c(CNc2cccc(Cl)c2)nnc1SCc1ccccc1 | 3 | 4 | 37* | 14
COc1cccc(/C=N/n2c(SC)nnc2-c2ccccc2)c1O | 68* | 7 | x | -17
CN(C)c1ccc(-c2nn3c(C4CCCCC4)nnc3s2)cc1 | 3 | 1 | 98 | -20
Cc1cc(C)nc(N2CCCC(C(=O)NCCc3ccc(F)cc3)C2)n1 (stereo not drawn) | -4 | 10 | 102 | -9
CC1CC(C)CN(S(=O)(=O)c2ccc(C(=O)Nc3nnc(-c4cccs4)o3)cc2)C1 (stereo not drawn) | 44* | 22 | 204 | 11
CCCc1cc(C(=O)Nc2sc(C)c(CC)c2C#N)no1 | 7 | 12 | x | 74*
CC(C)c1ccc2oc(-c3cc(N)ccc3O)nc2c1 | 6 | 8 | x | 64*
O=C(Cn1cnc2sc(-c3ccccc3)cc2c1=O)NCc1ccco1 | 42* | 7 | 107 | 12
Cc1cc(C(=O)OCC(=O)NCc2ccco2)c(C)n1-c1ccc(F)cc1 | 75* | 30 | x | 8
COc1cc(C(=O)NCc2nnc(SCC(=O)N3CCc4ccccc43)o2)cc(OC)c1OC | x | 11 | x | x
CCOc1ccc(N(CC(=O)NCc2cccc(OC)c2)S(=O)(=O)c2c(C)noc2C)cc1 | 0 | 4 | 70 | -6
O=C(COc1ccccc1Cl)NCc1ccncc1 | -4 | 13 | x | -5
COc1ccccc1N1CCN(CC(=O)Nc2cc(C)nn2-c2nc(C)cc(C)n2)CC1 | x | 27 | 79 | x
COc1ccc2c(c1)sc1nc(-c3ccccc3)cn12 | 100* | 67* | 96 | -14
CCCn1c(NC(=O)C2CCN(S(=O)(=O)c3cccs3)CC2)nc2ccccc21 | 84* | 10 | x | 5
O=C(Nc1ccc2c(c1)OCO2)c1ccc(CN2CCOCC2)cc1 | 3 | -17 | 92 | -6
SMILES | Jurkat tox 60K | HEK293 NFkB inh | SKBR3 24h inh | S1P1 ag-PAM
CCC1CCCCN1S(=O)(=O)c1ccc(C(=O)Nc2nnc(-c3cccs3)o2)cc1 (stereo not drawn) | 82* | 34 | 71 | -1
CCOc1cc(-c2nnc(-c3ccco3)o2)cc(OCC)c1OCC | -5 | 19 | x | -18
Cc1cc(Cn2ccnc2)c(C)cc1Cn1ccnc1 | x | x | 77 | -12
CCOC(=O)c1ccc(NC(=O)c2ccc(CN3CCOCC3)cc2)cc1 | 53* | 31 | x | x
C=CS(=O)(=O)c1ccc(Oc2ccc(S(=O)(=O)C=C)cc2)cc1 | 100* | 81* | u | 124*
CC(C)CCNC(=O)C(c1cccs1)N(CC1CCCO1)C(=O)Cn1nnc2ccccc21 (stereo not drawn) | -4 | 11 | 135 | 1
O=c1c2ccccc2ncn1Cc1nc2ccccc2s1 | x | 20 | 65 | x
CCOC(=O)Nc1ccc2c(c1)Sc1ccccc1N2C(=O)CCN1CCOCC1 | -9 | 2 | 80 | -17
CCOc1ccc(NC(=O)c2oc3ccccc3c2NC(=O)C2CC2)cc1 | -3 | 5 | x | -1
